Source: ChEMBL document CHEMBL4622938, “Discovery of phenanthridine analogues as novel chemical probes disrupting the binding of DNA to ΔFosB homodimers and ΔFosB/JunD heterodimers” (Bioorg Med Chem Lett, 2020)

What was measured:
Protein FosB = target: T1, Protein FosB (Homo sapiens, UniProt P53539); assay: (§1) Inhibition of recombinant Hi6-tagged deltaFOSB (unknown origin) expressed in insect cells interaction with TAMRA labeled 5'-GTCGGTGACTCAAAACA-3' AP1 oligonucleotide measured after 15 mins by fluorescence polarization assay
T1 sequence (P53539 whole entry): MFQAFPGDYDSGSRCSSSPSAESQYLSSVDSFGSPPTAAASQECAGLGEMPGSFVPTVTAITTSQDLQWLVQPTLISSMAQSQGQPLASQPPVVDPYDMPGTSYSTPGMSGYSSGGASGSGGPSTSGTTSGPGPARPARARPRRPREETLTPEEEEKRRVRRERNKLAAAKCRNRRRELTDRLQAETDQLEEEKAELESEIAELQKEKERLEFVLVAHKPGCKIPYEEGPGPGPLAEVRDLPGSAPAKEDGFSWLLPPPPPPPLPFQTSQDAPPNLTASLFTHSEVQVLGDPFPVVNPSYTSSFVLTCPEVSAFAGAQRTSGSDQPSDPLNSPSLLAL
Procedure, shortened: (§2)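 ΔFosB homodimer, 320 nM (as monomers). Compound serially diluted, 10 concentrations over 0–200 μM in quadruplicate. Compound premixed 5 min with 25 nM TAMRA-cdk5 AP-1 19-mer duplex in 20 mM HEPES pH 7.5, 50 mM NaCl, then protein added for 15 min. FP read at ex 530/540, em 590 nm. Compound-plus-oligo wells without protein serve as the interference control. Four-parameter fit; IC50 is mean ± SD of two independent days.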

[1] = target: T2, Protein fosB/Transcription factor jun-D (Homo sapiens, UniProt P53539+P17535); assay: (§3) Inhibition of recombinant Hi6-tagged deltaFOSB (unknown origin)/His6-tagged JUND (unknown origin) expressed in insect cells interaction with TAMRA labeled 5'-GTCGGTGACTCAAAACA-3' AP1 oligonucleotide measured after 15 mins by fluorescence polarization assay
T2 sequence (P53539 whole entry): T1 sequence (P53539 whole entry)
T2 sequence (P17535 whole entry): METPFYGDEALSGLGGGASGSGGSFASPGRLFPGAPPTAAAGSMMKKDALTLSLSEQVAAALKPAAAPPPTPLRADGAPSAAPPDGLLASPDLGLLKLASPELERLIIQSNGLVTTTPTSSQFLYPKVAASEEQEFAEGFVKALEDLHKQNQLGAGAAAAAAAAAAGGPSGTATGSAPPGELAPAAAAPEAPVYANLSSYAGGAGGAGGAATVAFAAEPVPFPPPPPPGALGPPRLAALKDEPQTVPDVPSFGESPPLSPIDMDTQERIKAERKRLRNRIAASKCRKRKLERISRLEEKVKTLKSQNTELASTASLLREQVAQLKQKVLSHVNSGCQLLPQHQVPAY
Procedure, shortened: (§4)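 ΔFosB/JunD heterodimer, 280 nM (as monomers). Compound serially diluted, 10 concentrations over 0–200 μM in quadruplicate. Compound premixed 5 min with 25 nM TAMRA-cdk5 AP-1 19-mer duplex in 20 mM HEPES pH 7.5, 150 mM NaCl, then protein added for 15 min. FP read at ex 530/540, em 590 nm. Wells of compound with oligo and no protein check for DNA interference. IC50 from a four-parameter fit, mean ± SD of two independent days.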

[2] = target: T3, Protein fosB/Transcription factor jun-D (Homo sapiens, UniProt P17535+P53539); assay: as §3; procedure, shortened: as §4
T3 sequence (P53539 whole entry): T1 sequence (P53539 whole entry)
T3 sequence (P17535 whole entry): T2 sequence (P17535 whole entry)

[3] = target: T4, Protein FosB (Homo sapiens) (UniProt P53539); assay: as §1; procedure, shortened: as §2
T4 sequence (whole entry): T1 sequence (P53539 whole entry)

[4] = target: Protein fosB/Transcription factor jun-D (Homo sapiens) (UniProt P53539+P17535); assay: as §3; procedure, shortened: as §4

| Structure (SMILES) | IC50 (Protein FosB) | IC50 [1] | IC50 (Protein FosB; read-out: IC50) [µM] | IC50 [2] [µM] | inhibition [3] | inhibition [4] |
| --- | --- | --- | --- | --- | --- | --- |
| Cc1cccc2c1NC(C(=O)O)C1CC=CC21 (configuration not stated) | Not Active | Not Active |  |  |  |  |
| CNC(=O)C1Nc2c(OC)cccc2C2C=CCC12 (configuration not stated) |  |  | > 100 | > 100 |  |  |
| COc1cccc2c1NC(C(=O)O)C1CC=CC21 (configuration not stated) |  |  | 28.9 | 13.1 |  |  |
| COc1cccc2c1N(C(C)=O)C(C(=O)O)C1CC=CC21 (configuration not stated) |  |  | > 100 | > 100 |  |  |
| COc1cc(OC)c2c(C3CCNCC3)nc3c(OC)cccc3c2c1 |  |  | 58 | 55.7 | Dose-dependent effect | Dose-dependent effect |
| COc1cccc2c1NC(CO)C1CC=CC21 (configuration not stated) |  |  | > 100 | > 100 |  |  |
| CCc1nc2c(OC)cccc2c2cc(OC)cc(OC)c12 | Not Active | Not Active |  |  |  |  |
| COc1cc(OC)c2c(C3CCN(C(=O)OC(C)(C)C)CC3)nc3c(OC)cccc3c2c1 |  |  | > 100 | > 100 |  |  |
| COc1cccc2c1NC(C(=O)O)C1CCCC21 (configuration not stated) |  |  | > 100 | > 100 |  |  |
| COc1cccc2c1NC(C(=O)Nc1ccccc1)C1CC=CC21 (configuration not stated) |  |  | > 100 | > 100 |  |  |
| CCOC(=O)c1nc2c(C)cccc2c2c1CCC2 |  |  | > 100 | > 100 |  |  |
| COc1cc(OC)c2c(C(=O)O)nc3c(OC)cccc3c2c1 |  |  | > 100 | > 100 |  |  |
| COc1cc(OC)c2c(C3CCN(C(C)=O)CC3)nc3c(OC)cccc3c2c1 |  |  | > 100 | > 100 |  |  |
| Cc1cccc2c3c(c(C(=O)O)nc12)CCC3 |  |  | > 100 | > 100 |  |  |
| CCOC(=O)C1Nc2c(OC)cccc2C2C=CCC12 (configuration not stated) |  |  | > 100 | > 100 |  |  |
